Experimental data reported in ChEMBL document CHEMBL1629500, “Synthesis and anticonvulsant activity of N-3-arylamide substituted 5,5-cyclopropanespirohydantoin derivatives” (Eur J Med Chem, 2010).
Calls of active or inactive are those of the source.

Legend:
[1] = tested on: Mus musculus; experiment: Neurotoxicity against ip dosed mouse by rotarod test after 0.5 hrs; type: toxicity, organism-based; conditions: in vivo
Outline: (§1)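 Mice were trained on a 1-in. knurled rod turning at 6 rpm, then given 30, 100 or 300 mg/kg ip as a suspension in 0.5% methylcellulose. They were tested at 0.5 h and 4.0 h. Neurotoxicity meant failure to keep balance on the rod for at least 1 min in each of four trials. The minimal dose affecting half or more of the mice was recorded.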

[2] = tested on: Mus musculus; experiment: Neurotoxicity against ip dosed mouse by rotarod test after 4 hrs; type: toxicity, organism-based; conditions: in vivo; outline: as §1
[3] = tested on: Mus musculus; experiment: Anticonvulsant activity in ip dosed mouse assessed as inhibition of PTZ-induced clonic seizure after 0.5 hrs; type: functional; conditions: for minimal effective dose: read-out: MED
Outline: (§2)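 Male Kunming mice were dosed ip with the compound suspended in 0.5% methylcellulose at 30, 100 and 300 mg/kg, one to four mice per dose. Pentylenetetrazole in 0.9% saline was given subcutaneously at 0.5 h and 4.0 h. Protection meant no threshold seizure, i.e. no single clonic spasm episode lasting at least 5 s. The minimal dose active in half or more of the mice was recorded.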

[4] = tested on: Mus musculus; experiment: Anticonvulsant activity in ip dosed mouse assessed as inhibition of maximum electric shock-induced hind limb tonic extension after 4 hrs; type: functional; conditions: Hindlimb; for minimal effective dose: read-out: MED
Outline: (§3)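 Male Kunming mice received the compound ip as a suspension in 0.5% methylcellulose at 30, 100 and 300 mg/kg, one to four mice per dose. At 0.5 h and 4.0 h, a 60-Hz, 50-mA current was given through corneal electrodes for 0.25 s. Absence of hindlimb tonic extension counted as protection. The minimal dose protecting half or more of the mice was recorded.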

[5] = tested on: Mus musculus; experiment: Anticonvulsant activity in ip dosed mouse assessed as inhibition of PTZ-induced clonic seizure after 4 hrs; type: functional; conditions: for minimal effective dose: read-out: MED; outline: as §2
[6] = tested on: Mus musculus; experiment: Anticonvulsant activity in ip dosed mouse assessed as inhibition of maximum electric shock-induced hind limb tonic extension after 0.5 hrs; type: functional; conditions: Hindlimb; for minimal effective dose: read-out: MED; outline: as §3
[7] = tested on: Mus musculus; experiment: Anticonvulsant activity in ip dosed mouse assessed as inhibition of PTZ-induced clonic seizure; type: functional
Outline: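 Male Kunming mice (20 ± 2.0 g) were used. Test drug was given ip to groups of 10 mice over a range of doses until at least three points fell between 10% and 90% seizure protection or minimal neurotoxicity. […] Neurotoxicity was scored on the rotorod 30 min after dosing. PI = TD50/ED50.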

[8] = tested on: Mus musculus; experiment: Anticonvulsant activity in ip dosed mouse assessed as inhibition of maximum electric shock-induced hind limb tonic extension; type: functional; conditions: Hindlimb
[9] = tested on: Mus musculus; experiment: Protective index, ratio of TD50 for mouse to ED50 for inhibition of subcutaneous pentylenetetrazole-induced seizure in mouse; type: functional
[10] = organism: Mus musculus; experiment: Protective index, ratio of TD50 for mouse to ED50 for inhibition of maximal electroshock-induced seizure in mouse; type: functional
[11] = Toxicity against ip dosed mouse; type: organism-based; conditions: in vivo

Row | Compound | Activity [1] | Activity [2] | Activity [3] | Activity [4] | Activity [5] | minimal effective dose [6] [mg/kg] | MED [1] [mg/kg] | MED [2] [mg/kg] | minimal effective dose [4] [mg/kg] | minimal effective dose [5] [mg/kg] | minimal effective dose [3] [mg/kg] | Activity [6] | ED50 [7] [mg/kg] | ED50 [8] [mg/kg] | Ratio [9] | Ratio [10] | TD50 [11] [mg/kg]
1 | Cc1cccc(C(=O)NN2C(=O)NC3(CC3(C)C)C2=O)c1 (stereo not drawn) | Not Active | Not Active | inactive | inactive | inactive | 100 | – | – | – | – | – | – | – | – | – | – | –
2 | CC1(C)CC12NC(=O)N(NC(=O)c1ccc(Br)cc1)C2=O (stereo not drawn) | – | – | inactive | – | – | 300 | 300 | 300 | 300 | 300 | – | – | – | – | – | – | –
3 | CCC1(C)CC(=O)NC1=O (stereo not drawn) [ETHOSUXIMIDE] | Not Active | Not Active | – | inactive | – | – | – | – | – | 300 | 100 | inactive | – | – | – | – | –
4 | O=C1NC(=O)C(c2ccccc2)(c2ccccc2)N1 [PHENYTOIN] | – | – | inactive | – | inactive | 30 | 100 | 100 | 30 | – | – | – | > 300 | – | – | – | –
5 | CN(C)c1ccc(C(=O)NN2C(=O)NC3(CC3(C)C)C2=O)cc1 (stereo not drawn) | Not Active | Not Active | – | – | inactive | 300 | – | – | 300 | – | 100 | – | – | – | – | – | –
6 | CC1(C)CC12NC(=O)N(NC(=O)c1ccco1)C2=O (stereo not drawn) | – | – | inactive | – | inactive | – | 100 | 300 | 300 | – | – | inactive | – | – | – | – | –
7 | COc1ccc(C(=O)NN2C(=O)NC3(CC3(C)C)C2=O)cc1OC (stereo not drawn) | Not Active | – | inactive | – | – | 300 | – | 300 | 300 | 300 | – | – | – | – | – | – | –
8 | CC1(C)CC12NC(=O)N(NC(=O)c1ccccc1Cl)C2=O (stereo not drawn) | Not Active | – | – | inactive | inactive | 300 | – | 300 | – | – | 300 | – | – | – | – | – | –
9 | CCCC(CCC)C(=O)[O-].[Na+] [VALPROATE SODIUM] | – | – | – | – | – | – | – | – | – | – | – | – | 149 | – | – | – | –
10 | CC1(C)CC12NC(=O)N(NC(=O)c1ccncc1)C2=O (stereo not drawn) | – | – | inactive | – | inactive | – | 100 | 300 | 300 | – | – | inactive | – | – | – | – | –
11 | CC1(C)CC12NC(=O)N(NC(=O)c1ccccc1)C2=O (stereo not drawn) | – | Not Active | – | inactive | inactive | 300 | 300 | – | – | – | 300 | – | – | – | – | – | –
12 | NC(=O)N1c2ccccc2C=Cc2ccccc21 [CARBAMAZEPINE] | – | – | – | – | – | – | – | – | – | – | – | – | > 100 | 8.8 | – | – | –
13 | CC1(C)CC12NC(=O)N(NC(=O)c1ccc(F)cc1)C2=O (stereo not drawn) | Not Active | – | – | – | inactive | 100 | – | 300 | 300 | – | 300 | – | – | – | – | – | –
14 | CC1(C)CC12NC(=O)N(NC(=O)c1cccs1)C2=O (stereo not drawn) | – | – | inactive | – | inactive | – | 100 | 300 | 300 | – | – | inactive | – | – | – | – | –
15 | CC1(C)CC12NC(=O)N(NC(=O)c1ccc(C(F)(F)F)cc1)C2=O (stereo not drawn) | Not Active | Not Active | – | – | – | 30 | – | – | 30 | 300 | 300 | – | 62.1 | 9.2 | 6.7 | 45.8 | 422
16 | CC1(C)CC12NC(=O)N(N1C(=O)c3ccccc3C1=O)C2=O (stereo not drawn) | Not Active | Not Active | – | – | – | 30 | – | – | 100 | 300 | 300 | – | 137 | 13.7 | 2.8 | 17.8 | 387
17 | COc1cc(C(=O)NN2C(=O)NC3(CC3(C)C)C2=O)cc(OC)c1OC (stereo not drawn) | – | – | inactive | inactive | inactive | 300 | 100 | 300 | – | – | – | – | – | – | – | – | –
18 | CC1(C)CC12NC(=O)N(NC(=O)c1cccnc1)C2=O (stereo not drawn) | – | – | inactive | – | inactive | – | 100 | 300 | 300 | – | – | inactive | – | – | – | – | –
19 | Cc1ccc(C(=O)NN2C(=O)NC3(CC3(C)C)C2=O)cc1 (stereo not drawn) | Not Active | – | inactive | inactive | – | 100 | – | 300 | – | 300 | – | – | – | – | – | – | –
20 | CC1(C)CC12NC(=O)N(NC(=O)c1ccc(Cl)cc1)C2=O (stereo not drawn) | Not Active | Not Active | – | – | inactive | 100 | – | – | 300 | – | 300 | – | – | – | – | – | –
21 | CC1(C)CC12NC(=O)N(NC(=O)c1ccc([N+](=O)[O-])cc1)C2=O (stereo not drawn) | Not Active | Not Active | – | – | inactive | 300 | – | – | 300 | – | 300 | – | – | – | – | – | –
22 | COc1ccc(C(=O)NN2C(=O)NC3(CC3(C)C)C2=O)cc1 (stereo not drawn) | Not Active | – | inactive | inactive | inactive | 100 | – | 300 | – | – | – | – | – | – | – | – | –
23 | CC(C)(C)c1ccc(C(=O)NN2C(=O)NC3(CC3(C)C)C2=O)cc1 (stereo not drawn) | Not Active | Not Active | – | – | inactive | 30 | – | – | 100 | – | 100 | – | 208 | 25.3 | 1.8 | 15.5 | 382
24 | CC1(C)CC12NC(=O)N(NC(=O)c1ccccc1F)C2=O (stereo not drawn) | Not Active | – | inactive | inactive | inactive | 100 | – | 300 | – | – | – | – | – | – | – | – | –
25 | CCC1(c2ccccc2)C(=O)NC(=O)NC1=O [PHENOBARBITAL] | – | – | – | – | – | – | – | – | – | – | – | – | 13.2 | 21.8 | – | – | –
